Measured values gathered from unrelated publications.
≈ marks a conversion by molar mass, not a printed value.

| Compound | tested on | assay | system | conditions | quantity | result |
| --- | --- | --- | --- | --- | --- | --- |
| Cc1cccc(N=C2C(=O)Nc3ccccc32)c1 | L02 | cell growth or viability, MTT |  | 48 h | IC50 | > 100 µM |
| CCOC(=O)C1=C(CN2CCC[C@@H]2C(=O)Nc2cccc(B(O)O)c2)NC(c2nccs2)=N[C@H]1c1ccc(F)cc1Br | Hepatitis B virus | viral replication, inhibitor, qPCR | HepDES19 | 72 h | EC50 | 0.12 µM |
| Cc1nc(NC(=O)N2CCC[C@H]2C(N)=O)sc1-c1ccnc(C(C)(C)C(F)(F)F)c1 | MFM-223 | cell growth or viability, ATP luminescence |  | 5 days | EC50 | 8.5 µM |
| C[C@H]1CNCCN1c1nccc(-c2onc3c2CCC[C@@]32CCCc3sc(N)c(C#N)c32)n1 | BaF3 | cell growth or viability |  | 72 h | EC50 | 0.374 µM |
| CC(C)c1cccc(C(C)C)c1N=C1C(=O)N(Cc2ccc(Br)cc2)c2ccccc21 | L02 | cell growth or viability, MTT |  | 48 h | IC50 | > 100 µM |
| CCOC(=O)C1=C(CN2CCC(C(=O)Nc3cccc(B(O)O)c3)C2)NC(c2nccs2)=NC1c1ccc(F)cc1Br (stereo not drawn) | Hepatitis B virus | viral replication, inhibitor, qPCR | HepDES19 | 72 h | EC50 | 0.9 µM |
| O=C1C(=Nc2ccccc2Br)c2ccccc2N1Cc1ccccc1 | L02 | cell growth or viability, MTT |  | 48 h | IC50 | 66.2 µM |
| Cc1nc(Nc2ncc(C(=O)Nc3c(C)cccc3Cl)s2)cc(N2CC[C@H](O)C2)n1 | NALM-6 | cell growth or viability, ATP luminescence |  | 10 µM, 72 h | inhibition | 68% |
| Nc1nn2c(-c3ccc(Cl)cc3Cl)cc(-c3ccc(OCc4ccccc4)cc3)nc2c1N=Nc1ccc(F)cc1 | Saccharomyces cerevisiae | microbial killing, broth dilution | ATCC9763 |  | MFC | 62.5 µg/mL (≈ 107 µM) |
| C[C@H]1CNCCCN1c1nccc(-c2noc([C@@]3(C)CCCc4sc(N)c(C#N)c43)n2)n1 | BaF3 | cell growth or viability |  | 72 h | EC50 | 0.959 µM |
| CNC(=S)NN=Cc1ccc([N+](=O)[O-])cc1 | Leishmania tropica | parasite growth | J774.A1 | 72 h, intracellular, amastigote | IC50 | 258 µM |
| COc1cc(N=C2C(=O)N(Cc3ccccc3)c3ccccc32)cc(OC)c1 | L02 | cell growth or viability, MTT |  | 48 h | IC50 | > 100 µM |
| CCOC(=O)C1=C(CN2CCN(Cc3ccc(B4OC(C)(C)C(C)(C)O4)cc3)CC2)NC(c2nccs2)=NC1c1ccc(F)cc1Br (stereo not drawn) | Hepatitis B virus | viral replication, inhibitor, qPCR | HepDES19 | 72 h | EC50 | 1.2 µM |
| COc1ccc(C=NNC(=S)Nc2cccnc2)cc1 | Leishmania tropica | parasite growth | J774.A1 | 72 h, intracellular, amastigote | IC50 | 350 µM |
| C[C@H]1CNCCCN1c1nccc(-c2noc3c2CCC[C@@]32CCCc3sc(N)c(C#N)c32)n1 | BaF3 | cell growth or viability |  | 72 h | EC50 | 0.188 µM |
| CCOC(=O)C1=C(CN2CCC[C@@H]2C(=O)Nc2ccc(B(O)O)cc2)NC(c2nccs2)=N[C@H]1c1ccc(F)cc1Br | Hepatitis B virus | viral replication, inhibitor, qPCR | HepDES19 | 72 h | EC50 | 0.07 µM |
| CNC(=S)NN=Cc1ccc(O)c(OC)c1 | Leishmania tropica | parasite growth, MTT |  | 72 h, promastigote | IC50 | 200 µM |
| O=C1C(=Nc2cccc(Cl)c2)c2ccccc2N1Cc1ccc([N+](=O)[O-])cc1 | L02 | cell growth or viability, MTT |  | 48 h | IC50 | 22.7 µM |
